20 molecules from ChEMBL document CHEMBL4732217, “Design, synthesis, biological evaluation, and docking studies of novel (imidazol-5-yl)pyrimidine-based derivatives as dual BRAF/p38α inhibitors” (Eur J Med Chem, 2021) can be followed below.

In assay [1] the target is T1, Serine/threonine-protein kinase B-raf (Homo sapiens, UniProt P15056, V600E). The experiment in a line: Inhibition of BRAF V600E mutant (unknown origin) using Ser/Thr 03 as substrate after 1 hr in presence of ATP by Z'-LYTE assay.
T1 sequence (P15056 2-766 V600E limits assumed): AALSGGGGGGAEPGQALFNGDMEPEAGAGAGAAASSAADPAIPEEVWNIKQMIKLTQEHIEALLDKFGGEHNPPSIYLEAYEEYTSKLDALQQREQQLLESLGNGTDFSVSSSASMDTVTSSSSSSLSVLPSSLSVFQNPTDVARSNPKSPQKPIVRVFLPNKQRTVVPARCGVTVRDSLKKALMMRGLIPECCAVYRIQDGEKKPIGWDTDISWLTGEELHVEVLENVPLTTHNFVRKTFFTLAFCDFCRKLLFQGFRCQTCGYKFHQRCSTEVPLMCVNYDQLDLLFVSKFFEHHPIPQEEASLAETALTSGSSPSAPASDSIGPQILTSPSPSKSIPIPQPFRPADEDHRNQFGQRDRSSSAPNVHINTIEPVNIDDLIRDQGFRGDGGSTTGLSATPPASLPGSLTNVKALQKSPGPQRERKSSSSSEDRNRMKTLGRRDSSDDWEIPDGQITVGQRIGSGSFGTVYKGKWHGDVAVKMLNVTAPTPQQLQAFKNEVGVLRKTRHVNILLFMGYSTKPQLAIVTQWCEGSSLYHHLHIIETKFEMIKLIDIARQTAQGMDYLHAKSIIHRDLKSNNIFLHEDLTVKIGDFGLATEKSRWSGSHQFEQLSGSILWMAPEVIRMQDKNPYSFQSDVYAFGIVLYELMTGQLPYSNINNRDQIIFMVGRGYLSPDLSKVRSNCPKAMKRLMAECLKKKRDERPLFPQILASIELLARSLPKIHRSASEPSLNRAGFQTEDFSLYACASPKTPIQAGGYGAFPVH
The subject of assay [2] is Serine/threonine-protein kinase B-raf (Homo sapiens), P15056 [V600E]. In words: Inhibition of BRAF V600E mutant (unknown origin) at 10 uM using Ser/Thr 03 as substrate after 1 hr in presence of ATP by Z'-LYTE assay relative to control. Summed up: (§1)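 Run by a commercial kinase profiling service at 100 µM ATP. Single-point screening was followed by 5-point titration (1 nM, 10 nM, 100 nM, 1 µM, 10 µM) for IC50.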

For assay [3], the target named is T2, Mitogen-activated protein kinase 14 (Homo sapiens, UniProt Q16539). The experiment in a line: Inhibition of p38 alpha (unknown origin) at 10 uM using Ser/Thr 15 as substrate incubated for 1 hr in presence of ATP by Z'-Lyte assay relative to control. In short, it runs like this: as §1
T2 sequence (Q16539 whole entry): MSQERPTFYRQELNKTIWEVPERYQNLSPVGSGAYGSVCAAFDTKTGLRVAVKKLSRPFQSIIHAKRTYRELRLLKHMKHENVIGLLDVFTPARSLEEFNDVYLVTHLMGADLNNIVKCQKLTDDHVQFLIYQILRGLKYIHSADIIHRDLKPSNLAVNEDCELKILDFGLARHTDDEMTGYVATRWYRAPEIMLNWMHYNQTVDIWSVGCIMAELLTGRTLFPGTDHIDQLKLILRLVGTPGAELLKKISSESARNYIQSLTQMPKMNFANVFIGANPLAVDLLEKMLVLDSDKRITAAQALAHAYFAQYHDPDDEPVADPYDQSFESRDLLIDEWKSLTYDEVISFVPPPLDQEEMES
Assay [4] addresses T2, Mitogen-activated protein kinase 14. In words: Inhibition of p38 alpha (unknown origin) using Ser/Thr 15 as substrate incubated for 1 hr in presence of ATP by Z'-Lyte assay.
For a further assay, the system named is LOX IMVI. In words: cells. In kind it is functional, cell-based. Conditions: Homo sapiens, 24 h.
Assay [5] in a line: Selectivity index, ratio of IC50 for human IOSE-80PC cells to IC50 for human LOX IMVI cells. Summed up: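 IC50 against IOSE-80PC normal ovarian epithelial cells (MTT, 5-dose) divided by IC50 against LOX-IMVI melanoma cells (MTT, 24 h compound exposure, means of duplicate experiments ± S.D.).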
A short description of assay [6]: Cytotoxicity against human IOSE-80PC cells assessed as reduction in cell viability incubated for 24 hrs by MTT assay. The class given is cell-based, IOSE80pc. In short, it runs like this:
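Human ovarian epithelial IOSE-80PC cells grown in RPMI 1640 with FBS and penicillin-streptomycin, seeded at 1 × 10⁵/mL, exposed to a range of compound concentrations in 5-dose mode. Viability read by MTT; IC50 derived.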

Assay [7] addresses T2, Mitogen-activated protein kinase 14. The experiment in a line: Potency index, ratio of PP2 IC50 to compound IC50 for inhibition of P38 alpha (unknown origin).
The next assay concerns RAW264.7. The experiment in a line: Potency index, ratio of BAY 11-7082 IC50 to compound IC50 for inhibition of LPS stimulated TNF-alpha production in mouse RAW264.7 macrophages. The class given is functional.
Assay [8] deals with Serine/threonine-protein kinase B-raf (Homo sapiens), P15056 [V600E]. In words: Potency index, ratio of staurosporine IC50 to compound IC50 for inhibition of BRAF V600E mutant (unknown origin).
Sequence of Serine/threonine-protein kinase B-raf (Homo sapiens), P15056 [V600E] (P15056 whole entry V600E): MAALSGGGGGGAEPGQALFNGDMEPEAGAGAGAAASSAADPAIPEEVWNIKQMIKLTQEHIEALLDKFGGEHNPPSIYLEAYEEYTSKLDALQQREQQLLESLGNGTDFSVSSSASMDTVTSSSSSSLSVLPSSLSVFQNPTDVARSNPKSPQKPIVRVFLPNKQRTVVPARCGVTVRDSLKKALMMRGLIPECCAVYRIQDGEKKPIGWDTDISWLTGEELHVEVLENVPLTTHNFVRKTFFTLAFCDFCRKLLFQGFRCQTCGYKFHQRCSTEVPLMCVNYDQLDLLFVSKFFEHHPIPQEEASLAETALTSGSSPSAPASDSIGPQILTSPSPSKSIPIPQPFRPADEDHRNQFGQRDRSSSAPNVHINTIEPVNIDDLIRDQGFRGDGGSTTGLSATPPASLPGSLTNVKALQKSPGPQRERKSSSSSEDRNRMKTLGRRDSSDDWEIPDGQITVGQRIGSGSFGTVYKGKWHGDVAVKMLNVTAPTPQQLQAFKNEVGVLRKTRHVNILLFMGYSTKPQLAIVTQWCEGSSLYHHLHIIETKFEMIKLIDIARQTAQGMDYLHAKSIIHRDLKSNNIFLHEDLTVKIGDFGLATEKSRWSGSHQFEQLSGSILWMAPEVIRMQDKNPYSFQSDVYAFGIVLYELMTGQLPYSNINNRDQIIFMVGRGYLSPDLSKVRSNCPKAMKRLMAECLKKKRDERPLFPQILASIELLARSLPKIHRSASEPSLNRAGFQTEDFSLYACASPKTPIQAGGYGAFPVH
Assay [9] in a line: Inhibition of LPS stimulated TNF-alpha production in mouse RAW264.7 macrophages preincubated for 1 hr followed by LPS stimulation and measured after 24 hrs by EIA. In kind it is functional. Summed up: (§2)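 RAW 264.7 macrophages plated at 2 × 10⁵ cells per well and left overnight. Pretreated 1 h with compound, then stimulated 24 h with lipopolysaccharide. TNF-α in culture supernatant measured by EIA. BAY 11-7082 reference tested at 0.5, 1.0, 5.0 and 10.0 µM. Values are means ± S.D.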

Assay [10] is described as follows: Inhibition of LPS stimulated TNF-alpha production in mouse RAW264.7 macrophages at 10 uM preincubated for 1 hr followed by LPS stimulation and measured after 24 hrs by EIA relative to control. The class given is functional. Conditions: time 25 hrs. Summed up: as §2
Assay [11] in a line: Inhibition of LPS stimulated TNF-alpha production in mouse RAW264.7 macrophages at 1 uM preincubated for 1 hr followed by LPS stimulation and measured after 24 hrs by EIA relative to control. The settings on record: time 25 hrs. In kind it is functional. Summed up:
as §2

The target in assay [12] is T1, Serine/threonine-protein kinase B-raf. The experiment in a line: Inhibition of BRAF V600E mutant (unknown origin) preincubated for 20 mins followed by 33P-ATP addition and measured after 2 hrs by HotSpot kinase assay.

Structures are written as SMILES.

Broadly, the IC50 is the concentration needed to halve the response being measured. By inhibition is commonly meant the change of the read-out against control, counted positive when it falls. Regarding `O=S(=O)(NCCCNc1nccc(-c2[nH]c(-c3ccccc3)nc2-c2ccc(F)c(O)c2)n1)c1ccccc1`, the IC50 turned out to be 0.00562 µM in assay [1], 0.21 µM in [4] and 9.58 µM with LOX IMVI. Moreover, the inhibition in assay [2] was 98.4%; in assay [3], 87%.
With `O=S(=O)(NCCCNc1nccc(-c2[nH]c(-c3ccccc3)nc2-c2ccc(Cl)c(O)c2)n1)c1ccc(F)cc1`, the Ratio IC50 in [5] is greater than 4.35. Besides, the inhibition stood at 97.1% in assay [2] and 85.5% in [3]. Moreover, the IC50 is greater than 10 µM in [6] and 2.3 µM in the assay on LOX IMVI.
With `O=S(=O)(NCCCNc1nccc(-c2[nH]c(-c3ccccc3)nc2-c2ccc(Cl)c(O)c2)n1)c1ccccc1`, the IC50 in assay [1] was 0.00425 µM; in [6], greater than 10 µM; with LOX IMVI, 2.63 µM. Besides, the Ratio IC50 in [5] is greater than 3.8. Further, the inhibition in [2] was found to be 99.4%; in [3] it was 82.2%.
Take `O=S(=O)(NCCCNc1nccc(-c2[nH]c(-c3ccccc3)nc2-c2ccc(Cl)c(O)c2)n1)c1cccc(F)c1`: the results for the half-maximal inhibitory concentration (IC50) (in [1]; in the assay on LOX IMVI) were 0.0148 µM and 33.6 µM, respectively. The inhibition in assay [2] worked out at 101%; in assay [3], 78.6%.
On the same counts, the results for `Cc1ccc(S(=O)(=O)NCCCNc2nccc(-c3[nH]c(-c4ccccc4)nc3-c3ccc(Cl)c(O)c3)n2)cc1` are 0.00804 µM, 6.02 µM, 101% and 70.8%.
For the molecule `Cc1ccc(S(=O)(=O)NCCCNc2nccc(-c3[nH]c(-c4ccccc4)nc3-c3ccc(F)c(O)c3)n2)cc1`, the IC50 turned out to be 0.00868 µM in assay [1], 0.2 µM in assay [4] and 26.3 µM in the assay with LOX IMVI. Besides, the inhibition in assay [2] was found to be 101%; in assay [3] it was 87.8%.
For `COc1cc(-c2nc(-c3ccccc3)[nH]c2-c2ccnc(NCCCNS(=O)(=O)c3ccc(C(F)(F)F)cc3)n2)ccc1Cl`, the Ratio IC50 in [5] is greater than 5.62. For the same molecule, the inhibition in assay [2] turned out to be 55.9%; in assay [3], 18.9%. Moreover, the half-inhibitory concentration (IC50) in assay [6] was greater than 10 µM; in the assay on LOX IMVI it was 1.78 µM.
For `O=S(=O)(NCCCNc1nccc(-c2[nH]c(-c3ccccc3)nc2-c2ccc(F)c(O)c2)n1)c1ccc(O)cc1`, the IC50 in assay [1] came to 0.00249 µM; in assay [9], 0.0963 µM; in assay [4], 0.085 µM; in the assay with LOX IMVI, 13.9 µM. Besides, the Ratio IC50 worked out at 49.8 in [7], 53.8 in the assay on RAW264.7 and 12.7 in assay [8]. Besides, the inhibition is 101% in assay [2] and 92.8% in [3]. For the same molecule, the inhibition at 10 µM in [10] was 96.4%. Besides, the inhibition at 1 µM in [11] worked out at 85.2%.
For the molecule `O=S(=O)(NCCCNc1nccc(-c2[nH]c(-c3ccccc3)nc2-c2ccc(F)c(O)c2)n1)c1ccc(C(F)(F)F)cc1`, in [5], the Ratio IC50 was greater than 4.08. Further, the inhibition in assay [2] amounted to 98.4%; in assay [3] it was 65.4%. The IC50 in [6] is greater than 10 µM; with LOX IMVI, 2.45 µM.
With `O=S(=O)(NCCCNc1nccc(-c2[nH]c(-c3ccccc3)nc2-c2ccc(Cl)c(O)c2)n1)c1ccc(O)cc1`, the IC50 in [1] was determined as 0.00781 µM; in the assay on LOX IMVI, 36.8 µM. In addition, the results for the inhibition in assay [2] and in assay [3] were 101% and 77.6%, respectively.
Regarding `Cc1ccc(S(=O)(=O)/C=C/C#N)cc1`, the IC50 in assay [9] is 5.18 µM.
For the molecule `O=S(=O)(NCCNc1cc(-c2[nH]c(-c3ccccc3)nc2-c2cccc(O)c2)ccn1)c1ccc(O)cc1`, in [12], 0.032 µM corresponded to half-maximal inhibition (IC50).
For the molecule `COc1cc(-c2nc(-c3ccccc3)[nH]c2-c2ccnc(NCCCNS(=O)(=O)c3cccc(F)c3)n2)ccc1F`, the Ratio IC50 in [5] is greater than 11.1. The inhibition in [2] came out at 72.5%; in [3], 82.7%. The IC50 in assay [6] was greater than 10 µM; in the assay on LOX IMVI it was 0.9 µM.
Regarding `O=S(=O)(NCCCNc1nccc(-c2[nH]c(-c3ccccc3)nc2-c2ccc(Cl)c(O)c2)n1)c1ccc(Br)cc1`, the figures for the IC50 (in assay [1]; in the assay on LOX IMVI) were 0.0218 µM and 15.5 µM, respectively. The inhibition was found to be 97.3% in assay [2] and 73.7% in [3].
Consider `O=S(=O)(NCCCNc1nccc(-c2[nH]c(-c3ccccc3)nc2-c2ccc(F)c(O)c2)n1)c1ccc(Br)cc1`, for which the figures for the IC50 (in assay [1]; in assay [4]; with LOX IMVI) were 0.0263 µM, 0.33 µM and 5.66 µM, respectively. For the same molecule, the inhibition in assay [2] turned out to be 100%; in assay [3] it was 84.8%.
As for `COc1cc(-c2nc(-c3ccccc3)[nH]c2-c2ccnc(NCCCNS(=O)(=O)c3cccc4ccccc34)n2)ccc1Cl`, the inhibition in assay [2] came to 90%; in assay [3], 27.1%. In addition, the midpoint of inhibition in the assay with LOX IMVI, the IC50, lay at 13.5 µM.
On the same counts, the results for `COc1ccc(S(=O)(=O)NCCCNc2nccc(-c3[nH]c(-c4ccccc4)nc3-c3ccc(Cl)c(OC)c3)n2)cc1` are 91.1%, 54.6% and 1.8 µM.
In the case of `O=S(=O)(NCCCNc1nccc(-c2[nH]c(-c3ccccc3)nc2-c2ccc(F)c(O)c2)n1)c1cccc(F)c1`, the IC50 in assay [1] came to 0.0303 µM; in assay [4] it was 0.14 µM; in the assay with LOX IMVI, 7.89 µM. For the same molecule, the inhibition in assay [2] amounted to 100%; in assay [3] it was 90.5%.
Consider `O=S(=O)(NCCCNc1nccc(-c2[nH]c(-c3ccccc3)nc2-c2ccc(F)c(O)c2)n1)c1ccc(Cl)cc1`, for which the inhibition in assay [2] was 93.9%; in assay [3] it was 84.9%. The molecule further returned a half-maximal inhibitory concentration (IC50) in the assay on LOX IMVI of 14.2 µM.
On the same counts, the results for `COc1cc(-c2nc(-c3ccccc3)[nH]c2-c2ccnc(NCCCNS(=O)(=O)c3ccc(C)cc3)n2)ccc1Cl` are 88.2%, 50.4% and 18.6 µM.
